Measurements: ChEMBL document CHEMBL3124872, “Discovery and early development of TMC647055, a non-nucleoside inhibitor of the hepatitis C virus NS5B polymerase” (J Med Chem, 2014)
Activity calls are given as the source filed them. No cut-off for these calls is given here.

What was measured:
Hepatitis C virus [1] = test: Antiviral activity against Hepatitis C virus harboring […] L31V mutant infected in human HuH7 by luciferase reporter gene assay; assay type: functional, organism-based; details: Hepacivirus hominis; Huh-7
Hepatitis C virus [2] = test: Antiviral activity against Hepatitis C virus genotype 1b infected in human assessed as log10 reduction in HCV RNA level at 1000 mg, po bid for 5 days followed by morning dose on day 6 relative to control; assay type: functional, Hepacivirus hominis
Procedure, shortened: (§1)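 Oral b.i.d. dosing of HCV genotype 1-infected patients at 500 mg or 1000 mg for 5 days, plus a morning dose on day 6, in hydroxypropyl-β-cyclodextrin vehicle. Read-out was the median maximum decrease in plasma HCV RNA from baseline (log10), using patients with HCV RNA data available up to Day 6.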

Hepatitis C virus [3] = test: Antiviral activity against Hepatitis C virus genotype 1b infected in human assessed as log10 reduction in HCV RNA level at 500 mg, po bid for 5 days followed by morning dose on day 6 relative to control; assay type: functional, Hepacivirus hominis; procedure, shortened: as §1
Homo sapiens [4] = test: Toxicity in human assessed as effect on appetite at 300 to 1250 mg, po bid for 5 days followed by morning dose on day 6; assay type: organism-based; details: in vivo, 120 h
Procedure, shortened: (§2)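 Healthy volunteers given oral b.i.d. doses of 300, 1000 or 1250 mg for 5 days plus a morning dose on day 6, in hydroxypropyl-β-cyclodextrin vehicle; adverse events, laboratory parameters, vital signs, food consumption, appetite, ECG and plasma 4-β-hydroxycholesterol (CYP3A4 induction marker) monitored.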

[5] = Cytotoxicity against human MT4 cells; assay type: cell-based
[6] = Binding affinity to Hepatitis C virus Con 1b wild-type NS5B by surface plasmon resonance analysis; design: species or system Hepatitis C virus (isolate Con1)
Procedure, shortened: (§3)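 Surface plasmon resonance binding to NS5B polymerase of the stated genotype; association and dissociation rate constants measured, from which Kd and residence half-life were derived; median Kd reported.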

Homo sapiens [7] = test: Toxicity in human assessed as effect on food consumption at 300 to 1250 mg, po bid for 5 days followed by morning dose on day 6; assay type: organism-based; details: in vivo, 120 h; procedure, shortened: as §2
[8] = Binding affinity to Hepatitis C virus genotype 3a NS5B by surface plasmon resonance analysis; design: species or system Hepatitis C virus subtype 3a; procedure, shortened: as §3
Hepatitis C virus [9] = test: Antiviral activity against wild-type Hepatitis C virus Con 1b infected in human HuH7 by transient replicon assay; assay type: functional, organism-based, Hepacivirus hominis; details: isolate Con1, Huh-7
Hepatitis C virus [10] = test: Antiviral activity against Hepatitis C virus genotype 1b infected in human HuH7 assessed as rebound of replicon RNA at 3.75 uM preincubated for 2 weeks followed by 3 week rebound phase by RT-PCR analysis; assay type: functional, organism-based; details: Hepacivirus hominis, Huh-7
Procedure, shortened: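 Clearance-and-rebound test in Huh7-Luc genotype 1b replicon cells. Cells were incubated with inhibitor (3.75 μM alone) for 14 days, then held for a 3-week rebound phase without inhibitor. Replicon RNA was followed for clearance and rebound.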

For `COc1ccc2c(c1)C=C1Cn3c-2c(C2CCCCC2)c2ccc(cc23)C(=O)NS(=O)(=O)N(C)CCOCCN(C)C1=O` [TMC-647055], the Activity (Hepatitis C virus [1]) was “Active”, the FC (Hepatitis C virus [2]) was 3.4 and the FC (Hepatitis C virus [3]) was 3.3. The Activity (Homo sapiens [4]) was “Non-toxic”, the CC50 [5] was 28900 nM and the Kd [6] was 4.1 nM. The Activity (Homo sapiens [7]) was “Non-toxic”, the Kd [8] was 6.1 nM and the EC50 (Hepatitis C virus [9]) was 51 nM. For the same molecule, the Activity (Hepatitis C virus [10]) was “inactive”.
